inhibition, IC50 and Activity data for 30 compounds are collected here from ChEMBL document CHEMBL1268807, “Discovery of small molecule inhibitors of the PH domain leucine-rich repeat protein phosphatase (PHLPP) by chemical and virtual screening” (J Med Chem, 2010).

The test system of one data set is HT-29 (Homo sapiens). In words: Inhibition of PHLPP in human HT29 cells assessed as increase of phosphorylation of Akt on Ser 473 at 100 to 250 uM after 24 hrs by immunoblotting relative to control. On the technique in general: A western blot detects proteins with antibodies after separation by electrophoresis.
The target in data set [1] is T1, PH domain leucine-rich repeat-containing protein phosphatase 2 (Homo sapiens, UniProt Q6ZVD8).
T1 sequence (Q6ZVD8 whole entry): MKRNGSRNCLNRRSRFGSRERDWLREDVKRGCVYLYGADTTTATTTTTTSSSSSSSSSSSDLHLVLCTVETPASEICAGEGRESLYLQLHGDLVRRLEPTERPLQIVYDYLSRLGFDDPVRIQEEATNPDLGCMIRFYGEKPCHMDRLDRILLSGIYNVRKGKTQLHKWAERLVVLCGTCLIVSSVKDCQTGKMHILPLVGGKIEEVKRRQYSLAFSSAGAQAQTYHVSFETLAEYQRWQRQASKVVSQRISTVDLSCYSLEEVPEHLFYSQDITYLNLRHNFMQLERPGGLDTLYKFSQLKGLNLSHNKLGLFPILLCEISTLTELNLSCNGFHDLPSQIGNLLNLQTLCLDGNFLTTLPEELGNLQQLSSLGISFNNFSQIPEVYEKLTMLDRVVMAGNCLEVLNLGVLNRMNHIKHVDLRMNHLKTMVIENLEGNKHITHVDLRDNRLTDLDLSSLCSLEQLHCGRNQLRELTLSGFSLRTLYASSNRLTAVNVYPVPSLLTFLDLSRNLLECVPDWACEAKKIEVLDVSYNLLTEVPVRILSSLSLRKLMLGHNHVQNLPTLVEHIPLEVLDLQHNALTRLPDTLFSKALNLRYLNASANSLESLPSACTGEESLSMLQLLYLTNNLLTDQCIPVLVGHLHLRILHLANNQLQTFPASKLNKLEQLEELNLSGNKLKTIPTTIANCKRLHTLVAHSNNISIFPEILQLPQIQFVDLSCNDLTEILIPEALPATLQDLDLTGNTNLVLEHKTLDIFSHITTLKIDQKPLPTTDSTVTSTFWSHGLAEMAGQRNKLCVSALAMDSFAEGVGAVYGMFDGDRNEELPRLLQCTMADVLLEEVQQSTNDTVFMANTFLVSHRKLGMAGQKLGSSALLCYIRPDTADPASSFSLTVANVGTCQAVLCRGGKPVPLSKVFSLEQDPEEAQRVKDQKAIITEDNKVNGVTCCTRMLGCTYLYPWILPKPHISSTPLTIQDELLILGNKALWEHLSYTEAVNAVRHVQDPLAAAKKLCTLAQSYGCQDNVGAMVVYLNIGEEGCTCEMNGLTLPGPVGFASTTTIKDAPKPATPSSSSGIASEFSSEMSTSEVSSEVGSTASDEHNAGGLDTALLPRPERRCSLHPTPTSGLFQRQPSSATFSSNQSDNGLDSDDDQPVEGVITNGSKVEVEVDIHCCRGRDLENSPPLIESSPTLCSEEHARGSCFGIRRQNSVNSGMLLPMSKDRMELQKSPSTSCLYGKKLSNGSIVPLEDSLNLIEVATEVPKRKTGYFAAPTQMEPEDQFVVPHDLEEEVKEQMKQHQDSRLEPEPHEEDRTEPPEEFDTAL
The experiment in a line: Inhibition of PHLPP2 phosphatase domain expressed in Escherichia coli. A digest of the protocol: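 A405 was followed over time, slope taken, no-enzyme background subtracted. Inhibitor at seven concentrations versus DMSO (100%); fit to eq 1, IC50 = −C0 ln(1/2).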

In data set [2] the test system is HT20. The experiment in a line: Inhibition of PHLPP in human […] cells assessed as increase of phosphorylation of FoxO1/3alpha on Thr 24/32 at 100 uM after 24 hrs by immunoblotting. Type of data set: cell-based. A digest of the protocol: (§1)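 HT29 colon cells kept in DMEM with 5% FBS were given compounds (100 or 250 μM, DMSO vehicle) for 24 h, then lysed on ice. […] Densitometry normalized to actin and expressed relative to control lanes; three experiments, mean ± SEM.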

The subject of data set [3] is HT20. In words: Inhibition of PHLPP in human […] cells assessed as increase of phosphorylation of Akt on Ser 473 at 100 uM after 24 hrs by immunoblotting. Type of data set: cell-based. A digest of the protocol: as §1
Data set [4] deals with HT20. In words: Inhibition of PHLPP in human […] cells assessed as increase of phosphorylation of GSK3 alpha/beta on Ser21/9 at 100 uM after 24 hrs by immunoblotting. Type of data set: cell-based. A digest of the protocol: as §1
The test system of data set [5] is HT20. The experiment in a line: Inhibition of PHLPP in human […] cells assessed as increase of phosphorylation of Akt on Ser 473 at 100 to 250 uM after 24 hrs by immunoblotting relative to control. Type of data set: cell-based. A digest of the protocol: as §1
The nature of data set [6]: Inhibition of PHLPP in human […] cells assessed as increase of phosphorylation of GSK3 alpha/beta on Ser21/9 at 100 to 250 uM after 24 hrs by immunoblotting. Type of data set: cell-based. A digest of the protocol: as §1
Data set [7] in a line: Inhibition of PHLPP in human […] cells assessed as increase of phosphorylation of FoxO1/3alpha on Thr 24/32 at 100 to 250 uM after 24 hrs by immunoblotting. Type of data set: cell-based. A digest of the protocol: as §1
Another data set relates to HT-29. In words: Cytotoxicity against human HT-29 cells at 100 uM after 24 hrs. As to conditions: ht-29, 24 h. Type of data set: cell-based.

pIC50: −log10 of the molar value. Active and inactive are the calls of the source. No cut-off for these calls is given here.

Turning to `Cc1cc(-c2ccc(/N=N/c3c(S(=O)(=O)O)cc4cc(S(=O)(=O)O)cc(N)c4c3O)c(C)c2)ccc1/N=N/c1cc(S(=O)(=O)O)c2ccccc2c1O`, the inhibition entry in the data set with HT-29 (Homo sapiens) is “Active”.

With `CS(=O)(=O)c1cc2cc(Nc3ccccc3)ccc2c(O)c1/N=N/c1ccc(-c2ccc(/N=N/c3ccc(O)c(C(=O)O)c3)cc2)cc1`, the inhibition result in the data set with HT-29 (Homo sapiens) is “Active”.

`O=C(O)c1cc(/N=N/c2ccc(S(=O)(=O)Nc3nccs3)cc2)ccc1O`: in the data set with HT-29 (Homo sapiens), the inhibition entry was “Active”.

On to `CS(=O)(=O)c1cc2ccc(Nc3ccccc3)cc2c(O)c1/N=N/c1ccc(-c2ccc(/N=N/c3ccc(O)c(C(=O)O)c3)cc2)cc1`, for which, in the data set with HT-29 (Homo sapiens), the inhibition entry was “Active”.

On to `CC(=O)Nc1ccc(Nc2cc(S(=O)(=O)O)c(N)c3c2C(=O)c2ccccc2C3=O)cc1`, for which the inhibition entry in the data set with HT-29 (Homo sapiens) is “Active”.

For `CS(=O)(=O)c1ccc2c(/N=N/c3ccc(-c4ccc(/N=N/c5ccc(N)c6cc(S(=O)(=O)O)ccc56)cc4)cc3)ccc(N)c2c1`, the inhibition result in the data set on HT-29 (Homo sapiens) is “Active”.

In the case of `COc1cc(/N=N/c2ccc(S(=O)(=O)O)cc2)ccc1/N=N/c1ccc(O)c(C(=O)O)c1`, in the data set on HT-29 (Homo sapiens), the inhibition entry was “Active”.

For `O=C(O)c1c(O)c(/N=N/c2ccc(S(=O)(=O)Nc3nccs3)cc2)cc2ccccc12`, the inhibition entry in the data set on HT-29 (Homo sapiens) was “Active”.

Usually pIC50 stands for the IC50 on a negative log10 scale, so that one unit is a factor of ten. Lower therefore signals a large IC50. On to `O=C(O)C1CCCCC1c1c2ccc(=O)c(O)c-2oc2c(O)c(O)ccc12` (stereo unspecified), for which, in the data set on HT-29 (Homo sapiens), the inhibition result was “Active”. The same compound showed a pIC50 in data set [1] of 5.00.

On to `Nc1cc(N)c(/N=N/c2ccc(S(=O)(=O)O)cc2)cc1/N=N/c1ccc(-c2ccc(/N=N/c3ccc(O)c(C(=O)O)c3)cc2)cc1`, for which the inhibition result with HT-29 (Homo sapiens) was “Active”.

Turning to `CN(C)c1ccc(C(c2ccc(N(C)C)cc2)c2ccc([N+](=O)[O-])cc2)cc1`, the inhibition result with HT-29 (Homo sapiens) is “Active”.

As for `Nc1nc(SCc2ccccc2)c2ncn(Cc3ccccc3)c2n1`, the inhibition result in the data set on HT-29 (Homo sapiens) is “Active”.

For `O=S(=O)(O)c1ccc(-c2nnc(-c3ccccn3)nc2-c2ccc(S(=O)(=O)O)o2)o1`, the inhibition entry in the data set on HT-29 (Homo sapiens) is “Active”.

Consider `Nc1c(/N=N/c2ccc(-c3ccc(/N=N/c4cc(S(=O)(=O)O)c5ccccc5c4N)cc3)cc2)cc(S(=O)(=O)O)c2ccccc12`, for which the inhibition entry in the data set with HT-29 (Homo sapiens) was “Active”.

As to `NS(=O)(=O)c1ccc(/N=N/c2ncccc2O)cc1`, the inhibition result in the data set with HT-29 (Homo sapiens) is “Active”.

For `COc1ccc(NCc2c(O)ccc3ccccc23)cc1`, the inhibition entry in the data set with HT20 [2] and in the data set with HT20 [4] was “Active” in each case. Moreover, the inhibition result with HT20 [3] was “inactive”.

Regarding `CN(C)CCOC(=O)c1ccc(N)cc1`, the inhibition result with HT-29 (Homo sapiens) was “Active”.

As for `C[C@]12CC[C@H]3[C@@H](CCC4=CC(=O)CC[C@@]43C)[C@@H]1CC[C@@H]2C(=O)COS(=O)(=O)c1ccc(Br)cc1`, in the data set on HT20 [5], the inhibition entry was “Active”.

On to `Cc1ccc(/N=N/c2c(N)c(C)cc(/N=N/c3ccc(/N=N/c4ccc(O)c(C(=O)O)c4)cc3)c2N)c(S(=O)(=O)O)c1`, for which the inhibition result in the data set on HT-29 (Homo sapiens) was “Active”.

As to `COc1cc(-c2ccc(/N=N/c3c(S(=O)(=O)O)cc4cc(N)ccc4c3O)c(OC)c2)ccc1/N=N/c1cc(S(=O)(=O)O)c2ccccc2c1O`, in the data set with HT-29 (Homo sapiens), the inhibition result was “Active”.

For `O=C1c2ccccc2-c2cc([N+](=O)[O-])c([N+](=O)[O-])cc21`, the inhibition result with HT-29 (Homo sapiens) was “Active”.

With `Cc1cc(/N=N/c2ccc(/N=N/c3ccc(S(=O)(=O)O)cc3)cc2)cc(C(=O)O)c1O`, the inhibition result with HT-29 (Homo sapiens) was “Active”.

`O=C(O)c1c(O)c(/N=N/c2ccc(S(=O)(=O)Nc3ccccn3)cc2)cc2ccccc12`: in the data set on HT-29 (Homo sapiens), the inhibition result is “Active”.

For the compound `S=C(Nc1ccc2cn[nH]c2c1)Nc1ccc2cn[nH]c2c1`, in the data set with HT-29 (Homo sapiens), the inhibition result is “Active”.

Turning to `COc1ccc2nc3cc(Cl)ccc3c(Nc3ccc(C(=O)O)cc3)c2c1`, the inhibition result (in data set [6]; with HT-29 (Homo sapiens); in [7]) was “Active” each time.

`NS(=O)(=O)c1ccc(/N=N/c2ccc(O)c(C(=O)O)c2)cc1`: the inhibition result in the data set on HT-29 (Homo sapiens) was “Active”.

`Cc1cc(/N=N/c2ccc(/N=N/c3ccc(O)c(C(=O)O)c3)cc2)c(N)cc1N`: the inhibition entry (in data set [6]; in the data set on HT-29 (Homo sapiens); in data set [7]) was “Active” each time. In data set [1], this compound had a pIC50 of 5.43.

On to `Nc1cc(S(=O)(=O)O)cc2cc(S(=O)(=O)O)c(/N=N/c3ccc(S(=O)(=O)c4ccc(/N=N/c5c(O)ccc6cccc(S(=O)(=O)O)c56)cc4)cc3)c(O)c12`, for which the inhibition result with HT-29 (Homo sapiens) is “Active”.

As for `COc1ccc2nc3cc(Cl)ccc3c(Nc3ccc(C(=O)O)c(O)c3)c2c1`, in the data set with HT-29 (Homo sapiens), the inhibition result is “Active”.

As to `COc1cc(NCCC2CCCCN2)c2ncccc2c1` (stereo unspecified), the inhibition entry (in [6]; in the data set on HT-29 (Homo sapiens); in data set [7]) was “Active” each time. For the same compound, the Activity entry with HT-29 was “Toxic”.
